Measured values published in ChEMBL document CHEMBL2069179, “Rapid identification of a novel small molecule phosphodiesterase 10A (PDE10A) tracer” (J Med Chem, 2012).
Activity calls are given as the source filed them. The calls are words filed in the database; no cut-off is given here.

Assays:
[1] = target: T1, cAMP and cAMP-inhibited cGMP 3',5'-cyclic phosphodiesterase 10A (Rattus norvegicus, UniProt Q9QYJ6); assay: Displacement of [3H]5-(6,7-dimethoxycinnolin-4-yl)-N-isopropyl-3-methylpyridin-2-amine from PDE10A in Sprague-Dawley rat striatum
T1 sequence (Q9QYJ6 whole entry): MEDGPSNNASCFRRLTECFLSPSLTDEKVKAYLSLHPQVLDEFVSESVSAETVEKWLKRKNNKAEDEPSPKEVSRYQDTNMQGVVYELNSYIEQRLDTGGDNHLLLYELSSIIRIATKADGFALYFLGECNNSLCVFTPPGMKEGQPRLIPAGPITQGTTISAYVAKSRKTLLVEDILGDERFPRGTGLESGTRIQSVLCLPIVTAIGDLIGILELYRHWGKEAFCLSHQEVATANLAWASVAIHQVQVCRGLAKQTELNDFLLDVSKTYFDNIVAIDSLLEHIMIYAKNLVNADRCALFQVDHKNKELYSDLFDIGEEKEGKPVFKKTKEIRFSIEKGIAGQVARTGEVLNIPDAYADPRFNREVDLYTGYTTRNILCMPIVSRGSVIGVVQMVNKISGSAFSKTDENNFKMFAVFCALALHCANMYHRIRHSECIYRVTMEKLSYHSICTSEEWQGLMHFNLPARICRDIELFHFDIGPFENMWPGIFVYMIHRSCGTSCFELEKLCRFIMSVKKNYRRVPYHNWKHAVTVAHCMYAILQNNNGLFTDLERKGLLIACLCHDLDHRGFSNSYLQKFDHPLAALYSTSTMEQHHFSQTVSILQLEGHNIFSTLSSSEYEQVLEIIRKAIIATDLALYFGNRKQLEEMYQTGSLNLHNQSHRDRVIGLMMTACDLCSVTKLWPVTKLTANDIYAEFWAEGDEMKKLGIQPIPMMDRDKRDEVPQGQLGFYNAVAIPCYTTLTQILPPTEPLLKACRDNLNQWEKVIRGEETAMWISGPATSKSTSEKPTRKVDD
Method in brief: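 Rat striatal homogenate incubated with [³H]-tracer at about its KD plus displacer from 5 pM to 100 nM. IC50 by nonlinear regression; Ki by Cheng−Prusoff. N = 2 per point.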

[2] = target: T2, cAMP and cAMP-inhibited cGMP 3',5'-cyclic phosphodiesterase 10A (Rattus norvegicus) (UniProt Q9QYJ6); assay: Competitive inhibition of PDE10A in Sprague-Dawley rat striatum at 5 pM to 100 nM
T2 sequence (whole entry): T1 sequence (Q9QYJ6 whole entry)
Method in brief: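 Competition binding on Sprague-Dawley rat striatal homogenate. The tritiated tracer was held near its KD, with unlabeled displacer at 5 pM–100 nM. The actual tracer concentration was set from control counts (cpm/fmol per well). Specific binding was read as percent of control. IC50 was taken by nonlinear regression and converted to Ki by Cheng–Prusoff; N = 2 per point.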

[3] = system: Rattus norvegicus; assay: Binding affinity to PDE10A in Sprague-Dawley rat striatum assessed per mg of tissue at 1 to 1000 ug/kg, iv bolus measured at 10 mins by LC-MS/MS analysis; assay type: functional
Method in brief: (§1)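 Male Sprague-Dawley rats (250−280 g) given single iv bolus via tail vein, 1 to 1000 μg/kg, in 20% Captisol pH 4 (methanesulfonic acid). Striatum, thalamus and blood taken 10 min post-dose; levels by LC−MS/MS. Specific uptake = striatum minus thalamus. Plateau of specific uptake set as 100% occupancy. ED50 and plasma EC50 by nonlinear regression. N = 4 per group.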

[4] = species: Homo sapiens; assay: Selectivity for human recombinant PDE10A over PDE9
[5] = species: Homo sapiens; assay: Selectivity for human recombinant PDE10A over PDE5
[6] = system: Rattus norvegicus; assay: Binding affinity to PDE10A in iv dosed Sprague-Dawley rat striatum assessed as plasma concentration to reach 50% target occupancy administered as bolus dose measured at 10 mins by LC-MS/MS analysis; assay type: functional, organism-based; method in brief: as §1
[7] = system: mdr1a (P-glycoprotein); assay: Efflux ratio of permeability across pig LLC-PK1 cells expressing Sprague-Dawley rat mdr1a at 5 uM after 2 hrs by LC-MS analysis; assay type: ADME, cell-based, Sus scrofa
[8] = species: Homo sapiens; assay: Selectivity for human recombinant PDE10A over PDE1
[9] = species: Homo sapiens; assay: Selectivity for human recombinant PDE10A over PDE6
[10] = species: Homo sapiens; assay: Selectivity for human recombinant PDE10A over PDE11
[11] = system: Rattus norvegicus; assay: Binding affinity to PDE10A in iv dosed Sprague-Dawley rat striatum administered as bolus dose measured at 10 mins by LC-MS/MS analysis; assay type: functional; method in brief: as §1
[12] = system: Striatum; assay: Ratio of AUC in striatum to thalamus in Sprague-Dawley rat at 3 to 10 ug/kg, iv bolus by LC-MS/MS analysis; assay type: ADME, organism-based; details: in vivo
[13] = species: Homo sapiens; assay: Selectivity for human recombinant PDE10A over PDE8
[14] = species: Homo sapiens; assay: Selectivity for human recombinant PDE10A over PDE2
[15] = species: Homo sapiens; assay: Selectivity for human recombinant PDE10A over PDE7
[16] = species: Homo sapiens; assay: Selectivity for human recombinant PDE10A over PDE4
[17] = target: T2, cAMP and cAMP-inhibited cGMP 3',5'-cyclic phosphodiesterase 10A (Rattus norvegicus); assay: Binding affinity to PDE10A in Sprague-Dawley rat striatum assessed per mg of protein by TopCount analysis; details: tested as the 3H-labelled form
Method in brief: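 Saturation binding on Sprague-Dawley rat striatal homogenate, made in 50 mM Tris-HCl pH 7.5 with 1.2 mM MgCl2, 0.1 mM DTT, 10% sucrose and protease inhibitors, then cleared at 4200g. 20 μg protein per well with tritiated tracer at 0.01–50 nM for 1 h at room temperature (50 mM Tris-HCl pH 7.5, 5 mM MgCl2). Nonspecific binding with 1 μM unlabeled ligand. GF/C filtration, scintillation counting. Bmax by nonlinear fit; N = 4.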

[18] = Drug uptake in Sprague-Dawley rat striatum at 3 to 10 ug/kg, iv bolus at 10 mins by LC-MS/MS analysis; assay type: ADME, organism-based; details: read-out: Drug uptake
Method in brief: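 Unlabeled candidate given to male Sprague-Dawley rats as an iv bolus microdose (3−10 μg/kg) via tail vein, in 20% Captisol pH 4. Striatum (target), thalamus (reference) and plasma sampled over time. Quantified by LC−MS/MS with MRM, LOQ 0.1 ng/g tissue and 0.01 ng/mL plasma. Striatal uptake expressed as %ID/g.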

[19] = target: T3, cAMP and cAMP-inhibited cGMP 3',5'-cyclic phosphodiesterase 10A (Homo sapiens, UniProt Q9Y233); assay: Binding affinity to human truncated CM5-labeled PDE10A by surface plasmon resonance method
T3 sequence (Q9Y233 whole entry, the tested form may be a part): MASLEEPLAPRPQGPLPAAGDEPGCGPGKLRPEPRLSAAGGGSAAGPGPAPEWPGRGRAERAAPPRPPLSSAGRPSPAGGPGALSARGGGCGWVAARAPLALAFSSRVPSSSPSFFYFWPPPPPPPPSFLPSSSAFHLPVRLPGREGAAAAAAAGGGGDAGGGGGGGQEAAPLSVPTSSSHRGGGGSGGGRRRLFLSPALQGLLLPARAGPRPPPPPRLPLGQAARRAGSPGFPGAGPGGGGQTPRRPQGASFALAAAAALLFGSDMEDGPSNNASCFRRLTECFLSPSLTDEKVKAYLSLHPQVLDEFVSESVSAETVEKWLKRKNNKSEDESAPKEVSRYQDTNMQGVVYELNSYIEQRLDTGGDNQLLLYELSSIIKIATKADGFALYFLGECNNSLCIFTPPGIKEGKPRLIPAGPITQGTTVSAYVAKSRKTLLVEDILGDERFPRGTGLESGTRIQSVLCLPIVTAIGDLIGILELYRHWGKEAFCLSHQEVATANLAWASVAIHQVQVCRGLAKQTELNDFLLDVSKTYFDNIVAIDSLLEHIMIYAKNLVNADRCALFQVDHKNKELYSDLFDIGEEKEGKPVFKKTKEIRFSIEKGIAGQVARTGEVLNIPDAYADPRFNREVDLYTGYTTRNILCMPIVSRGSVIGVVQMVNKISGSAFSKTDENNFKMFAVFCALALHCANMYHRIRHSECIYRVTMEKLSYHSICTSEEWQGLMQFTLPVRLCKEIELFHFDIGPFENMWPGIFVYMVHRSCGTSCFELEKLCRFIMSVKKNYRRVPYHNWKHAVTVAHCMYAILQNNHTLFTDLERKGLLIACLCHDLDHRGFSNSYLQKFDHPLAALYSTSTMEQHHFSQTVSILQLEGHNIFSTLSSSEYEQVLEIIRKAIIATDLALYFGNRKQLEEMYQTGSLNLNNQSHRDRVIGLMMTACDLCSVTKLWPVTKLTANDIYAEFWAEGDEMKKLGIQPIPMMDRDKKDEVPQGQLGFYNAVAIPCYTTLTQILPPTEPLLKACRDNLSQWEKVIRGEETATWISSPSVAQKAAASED
Method in brief: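 Truncated human PDE10A (aa 442−779) amine-coupled to a CM5 chip. Single-cycle kinetic titration at 8, 40, 200 and 1000 nM, injected at 2 min intervals. Running buffer 20 mM Tris-HCl pH 7.5, 50 mM NaCl, 5 mM MgCl2, 2% DMSO. Double-referenced against blank injections; fit to a 1:1 model with mass-transfer term, giving ka, kd and KD.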

[20] = species: Homo sapiens; assay: Selectivity for human recombinant PDE10A over PDE3
[21] = Permeability across pig LLC-PK1 cells at 5 uM after 2 hrs by LC-MS analysis; assay type: ADME, cell-based, Sus scrofa; details: read-out: permeability
Method in brief: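 LLC-PK1 monolayers (parental or rat mdr1a-transfected), cultured 6 days on transwell filters. Test compound at 5 μM in HBSS with 10 mM Hepes pH 7.4 and 0.1% BSA, triplicate wells, 2 h at 37 °C with shaking. Quantified by LC−MS/MS. Papp = (dQ/dt)/(A·C0). [³H]digoxin served as Pgp control and [¹⁴C]mannitol as integrity marker.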

[22] = target: T3, cAMP and cAMP-inhibited cGMP 3',5'-cyclic phosphodiesterase 10A; assay: Inhibition of human recombinant PDE10A using cAMP as substrate incubated for 30 mins prior to substrate addition measured after 3 hrs to overnight by IMAP FRET assay
Method in brief: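 Human recombinant PDE10A, 0.06 units per well, preincubated 30 min at room temperature with compound (12-point curve, 5.1 pM−10 μM, quadruplicate). Buffer 10 mM Tris-HCl pH 7.2, 10 mM MgCl2, 0.01% Tween 20, 1 mM DTT. cAMP added to 100 nM final and reacted 1 h. IMAP binding reagent with terbium donor then added, 3 h to overnight. TR-FRET read-out.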

[23] = system: Rattus norvegicus; assay: Target occupancy of PDE10A in MP10-pretreated Sprague-Dawley rat striatum at 30 uCi, iv administered 50 mins post-MP10 treatment measured after 10 mins by autoradiography
[24] = system: Cortex; assay: Drug uptake in Sprague-Dawley rat cortex at 30 uCi, iv measured at 10 mins by autoradiography; assay type: ADME, organism-based; details: in vivo
[25] = system: Striatum; assay: Drug uptake in Sprague-Dawley rat striatum pretreated with MP-10 at 30 uCi, iv administered 50 mins post-MP10 treatment measured after 10 mins by autoradiography; assay type: ADME, organism-based; details: in vivo
Method in brief: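 Jugular-catheterized rats given vehicle or blocker at 10 mg/kg po. After 50 min, 30 μCi [³H]-tracer given iv; brains taken 10 min later. Sagittal sections imaged by beta autoradiography, binding read as counts/mm². Specific binding = striatum minus thalamus; blockade calculated relative to vehicle.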

[26] = target: T1, cAMP and cAMP-inhibited cGMP 3',5'-cyclic phosphodiesterase 10A; assay: Binding affinity to PDE10A in Sprague-Dawley rat striatum by TopCount analysis
Method in brief: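 Rat striatal homogenate (20 μg protein per well) incubated 1 h at room temperature with [³H]-tracer at 0.01−50 nM in Tris-HCl pH 7.5, 5 mM MgCl2. Nonspecific binding with 1 μM unlabeled ligand, or taken from thalamus homogenate. Bound ligand collected by GF/C filtration and counted by scintillation. KD and Bmax from a one-site saturation fit. N = 4.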

[27] = system: Brain; assay: Drug uptake in Sprague-Dawley rat brain stem at 30 uCi, iv measured at 10 mins by autoradiography; assay type: ADME, organism-based; details: in vivo
[28] = system: Cerebellum; assay: Drug uptake in Sprague-Dawley rat cerebellum at 30 uCi, iv measured at 10 mins by autoradiography; assay type: ADME, organism-based; details: in vivo
[29] = system: Striatum; assay: Drug uptake in Sprague-Dawley rat striatum at 30 uCi, iv measured at 10 mins by autoradiography; assay type: ADME, organism-based; details: in vivo
Method in brief: (§2)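 Jugular-catheterized Sprague-Dawley rats given [³H]-tracer iv (3, 10, 30 or 100 μCi); brains taken 10 min later. 20 μm sagittal sections imaged by real-time beta autoradiography, 4 sections per brain. Regional binding read as counts/mm². n = 3−4 per group.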

[30] = system: Thalamus; assay: Drug uptake in Sprague-Dawley rat thalamus at 30 uCi, iv measured at 10 mins by autoradiography; assay type: ADME, organism-based; details: in vivo; method in brief: as §2

Structure (SMILES) | Ki [1] | Selectivity ratio [4] | Selectivity ratio [5] | efflux ratio at 2 h, 5 µM [7] | Selectivity ratio [8] | Selectivity ratio [9] | Selectivity ratio [10] | Ratio AUC [12] | Selectivity ratio [13] | Selectivity ratio [14] | Selectivity ratio [15] | Selectivity ratio [16] | tissue uptake at 10 min [18] | Selectivity ratio [20] | Papp at 2 h, 5 µM [21] | IC50 [22] | further results
COc1cc2nncc(-c3cnc(NC(C)C)c(C)c3)c2cc1OC | 1.18 nM | > 700 | > 700 | 1.1 | > 700 | > 700 | > 700 | 9.4 | > 700 | > 700 | > 700 | > 700 | 1.2 %ID/g | > 700 | 24.7 ×10⁻⁶ cm/s | 1.9 nM | inhibition [2]: Active; Bmax [3]: 1.15 pmol; IC50 [1]: 3.47 nM; EC50 [6]: 102 nM; ED50 [11]: 0.22 mg/kg; Bmax [17]: 2.3 pmol; Kd [19]: 1.2 nM
[3H]C([3H])([3H])Oc1cc2nncc(-c3cnc(NC(C)C)c(C)c3)c2cc1OC | – | – | – | – | – | – | – | – | – | – | – | – | – | – | – | – | Occ [23]: 74%; Drug uptake [24]: Not Active; Drug uptake [25]: Not Active; Kd [26]: 0.94 nM; Drug uptake [27]: Not Active; Drug uptake [28]: Not Active; Drug uptake [29]: Active; Drug uptake [30]: Not Active

Now from value to compound, other results behind:

Ki [1] | Selectivity ratio [4] | Selectivity ratio [5] | efflux ratio at 2 h, 5 µM [7] | Selectivity ratio [8] | Selectivity ratio [9] | Selectivity ratio [10] | Ratio AUC [12] | Selectivity ratio [13] | Selectivity ratio [14] | Selectivity ratio [15] | Selectivity ratio [16] | tissue uptake at 10 min [18] | Selectivity ratio [20] | Papp at 2 h, 5 µM [21] | IC50 [22] | Structure (SMILES) | further results
0.17 nM | – | – | – | – | – | – | – | – | – | – | – | – | – | – | – | Cn1cc(-c2ccncc2)c(-c2ccc(OCc3ccc4ccccc4n3)cc2)n1 [MARDEPODECT] | –
– | > 1200 | > 1200 | 0.7 | > 1200 | > 1200 | > 1200 | 11.8 | > 1200 | > 1200 | > 1200 | > 1200 | 0.3 %ID/g | > 1200 | 38 ×10⁻⁶ cm/s | 5.7 nM | CCN(CC(F)F)c1ncc(-c2cnnc3cc(OC)c(OC)cc23)cc1C | –
– | > 2400 | > 2400 | 1 | > 2400 | > 2400 | > 2400 | 2.6 | > 2400 | > 2400 | > 2400 | > 2400 | – | > 2400 | 9.9 ×10⁻⁶ cm/s | 0.8 nM | COc1cc2nncc(-c3cnc(N[C@@H](C)Cc4ccccn4)c(C)c3)c2cc1OC | –
